ChEMBL document CHEMBL3612027, “Substrate-guided optimization of the syringolins yields potent proteasome inhibitors with activity against leukemia cell lines” (Bioorg Med Chem, 2015)

Legend:
Format in all cases: functional
[1] = system: CCRF-CEM; experiment: Cytotoxicity against human CCRF-CEM cells assessed as cell growth at 10 uM after 48 hrs relative to control; details: read-out: Activity
In short: (§1)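 Run at the National Cancer Institute as a single-dose screen across its 60-cell-line cancer panel. Compound was tested at 10 micromolar, and growth was expressed as a percentage of negative-control cultures.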

[2] = system: K562; experiment: Cytotoxicity against human K562 cells assessed as cell growth at 10 uM after 48 hrs relative to control; details: K562, 48 h, read-out: Activity; in short: as §1
[3] = system: MOLT-4; experiment: Cytotoxicity against human MOLT4 cells assessed as cell growth at 10 uM after 48 hrs relative to control; details: MOLT-4, 48 h, read-out: Activity; in short: as §1
[4] = system: RPMI-8226; experiment: Cytotoxicity against human RPMI8226 cells assessed as cell growth at 10 uM after 48 hrs relative to control; details: RPMI-8226, 48 h, read-out: Activity; in short: as §1
[5] = system: SR; experiment: Cytotoxicity against human SR cells assessed as cell growth at 10 uM after 48 hrs relative to control; details: read-out: Activity
In short: (§2)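 Submitted to the National Cancer Institute for a single-dose screen at 10 micromolar against 60 cancer cell lines. Growth is expressed relative to negative-control cultures.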

[6] = system: HOP-62; experiment: Cytotoxicity against human HOP62 cells assessed as cell growth at 10 uM after 48 hrs relative to control; details: HOP-62, 48 h, read-out: Activity; in short: as §1
[7] = system: NCI-H226; experiment: Cytotoxicity against human NCI-H226 cells assessed as cell growth at 10 uM after 48 hrs relative to control; details: NCI-H226, 48 h, read-out: Activity; in short: as §1
[8] = system: NCI-H23; experiment: Cytotoxicity against human NCI-H23 cells assessed as cell growth at 10 uM after 48 hrs relative to control; details: NCI-H23, 48 h, read-out: Activity; in short: as §1
[9] = system: NCI-H322M; experiment: Cytotoxicity against human NCI-H322M cells assessed as cell growth at 10 uM after 48 hrs relative to control; details: read-out: Activity; in short: as §1
[10] = system: HCC 2998; experiment: Cytotoxicity against human HCC2998 cells assessed as cell growth at 10 uM after 48 hrs relative to control; details: HCC 2998, 48 h, read-out: Activity; in short: as §1
[11] = system: HCT-116; experiment: Cytotoxicity against human HCT116 cells assessed as cell growth at 10 uM after 48 hrs relative to control; details: HCT-116, 48 h, read-out: Activity; in short: as §1
[12] = system: SW-620; experiment: Cytotoxicity against human SW620 cells assessed as cell growth at 10 uM after 48 hrs relative to control; details: SW-620, 48 h, read-out: Activity; in short: as §2
[13] = system: SF-295; experiment: Cytotoxicity against human SF295 cells assessed as cell growth at 10 uM after 48 hrs relative to control; details: SF-295, 48 h, read-out: Activity; in short: as §1
[14] = system: SNB-19; experiment: Cytotoxicity against human SNB19 cells assessed as cell growth at 10 uM after 48 hrs relative to control; details: SNB-19, 48 h, read-out: Activity; in short: as §2
[15] = system: U-251; experiment: Cytotoxicity against human U251 cells assessed as cell growth at 10 uM after 48 hrs relative to control; details: U-251, 48 h, read-out: Activity; in short: as §2
[16] = system: LOX IMVI; experiment: Cytotoxicity against human LOXIMVI cells assessed as cell growth at 10 uM after 48 hrs relative to control; details: read-out: Activity; in short: as §1
[17] = system: Malme-3M; experiment: Cytotoxicity against human MALME-3M cells assessed as cell growth at 10 uM after 48 hrs relative to control; details: read-out: Activity; in short: as §1
[18] = system: M14; experiment: Cytotoxicity against human M14 cells assessed as cell growth at 10 uM after 48 hrs relative to control; details: M14, 48 h, read-out: Activity; in short: as §1
[19] = system: SK-MEL-2; experiment: Cytotoxicity against human SK-MEL-2 cells assessed as cell growth at 10 uM after 48 hrs relative to control; details: SK-MEL-2, 48 h, read-out: Activity; in short: as §1
[20] = system: SK-MEL-28; experiment: Cytotoxicity against human SK-MEL-28 cells assessed as cell growth at 10 uM after 48 hrs relative to control; details: SK-MEL-28, 48 h, read-out: Activity; in short: as §1
[21] = system: SK-MEL-5; experiment: Cytotoxicity against human SK-MEL-5 cells assessed as cell growth at 10 uM after 48 hrs relative to control; details: SK-MEL-5, 48 h, read-out: Activity; in short: as §1
[22] = system: UACC-257; experiment: Cytotoxicity against human UACC257 cells assessed as cell growth at 10 uM after 48 hrs relative to control; details: UACC-257, 48 h, read-out: Activity; in short: as §2
[23] = system: UACC-62; experiment: Cytotoxicity against human UACC62 cells assessed as cell growth at 10 uM after 48 hrs relative to control; details: UACC-62, 48 h, read-out: Activity; in short: as §2
[24] = system: IGROV-1; experiment: Cytotoxicity against human IGROV1 cells assessed as cell growth at 10 uM after 48 hrs relative to control; details: IGROV-1, 48 h, read-out: Activity; in short: as §1
[25] = system: OVCAR-3; experiment: Cytotoxicity against human OVCAR3 cells assessed as cell growth at 10 uM after 48 hrs relative to control; details: OVCAR-3, 48 h, read-out: Activity; in short: as §1
[26] = system: OVCAR-4; experiment: Cytotoxicity against human OVCAR4 cells assessed as cell growth at 10 uM after 48 hrs relative to control; details: OVCAR-4, 48 h, read-out: Activity; in short: as §1
[27] = system: OVCAR-5; experiment: Cytotoxicity against human OVCAR5 cells assessed as cell growth at 10 uM after 48 hrs relative to control; details: OVCAR-5, 48 h, read-out: Activity; in short: as §1
[28] = system: SK-OV-3; experiment: Cytotoxicity against human SKOV3 cells assessed as cell growth at 10 uM after 48 hrs relative to control; details: SK-OV-3, 48 h, read-out: Activity; in short: as §1
[29] = system: 786-0; experiment: Cytotoxicity against human 786-0 cells assessed as cell growth at 10 uM after 48 hrs relative to control; details: 786-0, 48 h, read-out: Activity; in short: as §1
[30] = system: ACHN; experiment: Cytotoxicity against human ACHN cells assessed as cell growth at 10 uM after 48 hrs relative to control; details: read-out: Activity; in short: as §1
[31] = system: CAKI-1; experiment: Cytotoxicity against human Caki1 cells assessed as cell growth at 10 uM after 48 hrs relative to control; details: CAKI-1, 48 h, read-out: Activity; in short: as §1
[32] = Cytotoxicity against human Hs578T cells assessed as cell growth at 10 uM after 48 hrs relative to control; details: Hs-578T, read-out: Activity; in short: as §1
[33] = system: BT-549; experiment: Cytotoxicity against human BT549 cells assessed as cell growth at 10 uM after 48 hrs relative to control; details: BT-549, 48 h, read-out: Activity; in short: as §1
[34] = system: NCI-H522; experiment: Cytotoxicity against human NCI-H522 cells assessed as cell growth at 10 uM after 48 hrs relative to control; details: NCI-H522, 48 h, read-out: Activity; in short: as §1
[35] = system: MDA-MB-468; experiment: Cytotoxicity against human MDA-MB-468 cells assessed as cell growth at 10 uM after 48 hrs relative to control; details: MDA-MB-468, 48 h, read-out: Activity; in short: as §1
[36] = system: HL-60; experiment: Cytotoxicity against human HL60 cells after 48 hrs; details: HL-60, 48 h
[37] = Cytotoxicity against human RPMI-8226 cells after 48 hrs; details: RPMI-8226, 48 h

Structure (SMILES)	growth at 10 µM [1] [%]	growth at 10 µM [2] [%]	growth at 10 µM [3] [%]	growth at 10 µM [4] [%]	growth at 10 µM [5] [%]	growth at 10 µM [6] [%]	growth at 10 µM [7] [%]	growth at 10 µM [8] [%]	growth at 10 µM [9] [%]	growth at 10 µM [10] [%]	growth at 10 µM [11] [%]	growth at 10 µM [12] [%]	growth at 10 µM [13] [%]	growth at 10 µM [14] [%]	growth at 10 µM [15] [%]	growth at 10 µM [16] [%]	growth at 10 µM [17] [%]	growth at 10 µM [18] [%]	growth at 10 µM [19] [%]	growth at 10 µM [20] [%]	further results
COC(=O)[C@@H](NC(=O)N[C@H](C(=O)N[C@H]1CCCCNC(=O)/C=C/[C@H](Cc2c[nH]c3ccccc23)NC1=O)C(C)C)C(C)C	15.8	52	8.54	19	9.87	95	15.1	38.2	76.2	44.2	37.4	58.3	85.4	41.7	27.4	25.1	47.9	86.7	17.4	41.9	growth at 10 µM [21]: 60.6%; growth at 10 µM [22]: 65.4%; growth at 10 µM [23]: 60.7%; growth at 10 µM [24]: 24.7%; growth at 10 µM [25]: -42.9%; growth at 10 µM [26]: 2.98%; growth at 10 µM [27]: 61.1%; growth at 10 µM [28]: 15.4%; growth at 10 µM [29]: 83.9%; growth at 10 µM [30]: 90.8%; growth at 10 µM [31]: 98.8%; growth at 10 µM [32]: 9.21%; growth at 10 µM [33]: 8.05%; growth at 10 µM [34]: -17.8%
COC(=O)[C@@H](NC(=O)N[C@@H](Cc1ccccc1)C(=O)N[C@H]1CCCCNC(=O)/C=C/[C@H](C(C)C)NC1=O)C(C)C	55.1	47.2	49.2	23.1	8.54	84.4	54.7	44.1	94.2	52.8	26.5	38.5	101	48.8	17.4	15.2	77	86.6	12.7	52.1	growth at 10 µM [21]: 34%; growth at 10 µM [22]: 58.5%; growth at 10 µM [23]: 29%; growth at 10 µM [24]: 45.1%; growth at 10 µM [25]: 1.28%; growth at 10 µM [26]: 56.6%; growth at 10 µM [27]: 104%; growth at 10 µM [28]: 101%; growth at 10 µM [29]: 97.5%; growth at 10 µM [30]: 102%; growth at 10 µM [31]: 98.3%; growth at 10 µM [32]: 40.9%; growth at 10 µM [33]: 29.6%; growth at 10 µM [35]: 31.2%; growth at 10 µM [34]: -43.8%
COC(=O)[C@@H](NC(=O)N[C@H](C(=O)N[C@H]1CCCCNC(=O)/C=C/[C@H](C(C)C)NC1=O)C(C)C)C(C)C	15.1	40.5	10.2	15.2	7.05	22.9	-24	34.2	77	-0.39	21.2	30.3	58.9	34	8.29	-24.1	29.9	64.5	1.6	30.2	GI50 [36]: 5.41 µM; GI50 [37]: 3.97 µM; growth at 10 µM [21]: -4.25%; growth at 10 µM [22]: 33.4%; growth at 10 µM [23]: 13.3%; growth at 10 µM [24]: 33.4%; growth at 10 µM [25]: -39.6%; growth at 10 µM [26]: 6.22%; growth at 10 µM [27]: 58.4%; growth at 10 µM [28]: 47.5%; growth at 10 µM [29]: 83.3%; growth at 10 µM [30]: 96.4%; growth at 10 µM [31]: 103%; growth at 10 µM [32]: 4.52%; growth at 10 µM [33]: 5.44%; growth at 10 µM [35]: -0.21%
